The subject of one experiment is K562. Put plainly: Antiproliferative activity against human K562 cells assessed as growth inhibition measured after 72 hrs by calcein AM dye-based fluorescence assay. The experiment is classed as functional. The essentials:
(§1)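 Cells exposed to three-fold compound dilutions in triplicate for 72 h. Calcein AM then added and live-cell fluorescence read at 485/538 nm (ex/em). GI50 taken from dose-response curves. Values from at least triplicate measurements.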

The test system of another experiment is CCRF-CEM. Briefly: Antiproliferative activity against human CEM cells assessed as growth inhibition measured after 72 hrs by calcein AM dye-based fluorescence assay. The experiment is classed as functional. The method, boiled down: as §1
The subject of experiment [1] is HCT-116. Put plainly: Antiproliferative activity against human HCT-116 cells assessed as increase in cell death at 25 uM measured after 24 hrs by IncuCyte live-cell imaging analysis. The experiment is classed as functional, cell-based. The method, boiled down:
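HCT-116 cells plated at 10 000 cells/well and exposed to compounds at 25 µM for 24 h. Cell membrane integrity/death followed in real time by live-cell imaging with a Cytotox Red reagent.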

Experiment [2] deals with HCT-116. Briefly: Antiproliferative activity against human HCT116 cells assessed as growth inhibition measured after 72 hrs by calcein AM dye-based fluorescence assay. In kind it is functional. The method, boiled down:
as §1

The test system of another experiment is G-361. Briefly: Antiproliferative activity against human G361 cells assessed as growth inhibition measured after 72 hrs by calcein AM dye-based fluorescence assay. In kind it is functional. The method, boiled down: as §1
The next experiment deals with MCF7. Briefly: Antiproliferative activity against human MCF7 cells assessed as growth inhibition measured after 72 hrs by calcein AM dye-based fluorescence assay. The experiment is classed as functional. The method, boiled down: as §1

Activity calls are given as the source filed them. The rule behind the calls is not given here.

For the molecule `Cc1ccc(NC(=O)[C@H](CC(C)C)NC(=O)[C@H](CC(C)C)NC(=O)c2cc(Cl)ccc2OCc2ccccc2)cc1`, the GI50 is 87.7 µM in the experiment on K562 and 52.8 µM in the experiment on CCRF-CEM.

With `O=C(N[C@@H](Cc1ccccc1)C(=O)N[C@@H](Cc1ccccc1)C(=O)Nc1ccc(C(F)(F)F)cc1)c1cc(Cl)ccc1OCc1ccccc1`, the 50% growth inhibitory concentration (GI50) in the experiment with K562 was 12.7 µM; in the experiment on CCRF-CEM, 11.3 µM.

With `CC(C)C[C@H](NC(=O)c1cc(Cl)ccc1O)C(=O)N[C@@H](CC(C)C)C(=O)Nc1nccs1`, the GI50 in the experiment with K562 is 31.1 µM; with CCRF-CEM, 19.7 µM.

For `CC(C)C[C@H](NC(=O)c1cc(Cl)ccc1OCc1ccccc1)C(=O)N[C@@H](Cc1ccccc1)C(=O)Nc1ccc(Cl)c(Cl)c1`, the results for the GI50 with K562 and in the experiment on CCRF-CEM were 57.5 µM and 45.4 µM, respectively.

Turning to `CC(C)C[C@H](NC(=O)c1cc(Cl)ccc1OCc1ccccc1)C(=O)N[C@@H](CC(C)C)C(=O)Nc1ccccc1`, the 50% growth inhibitory concentration (GI50) with K562 was 71.2 µM; with CCRF-CEM, 48.9 µM.

As to `O=C(N[C@@H](Cc1ccccc1)C(=O)N[C@@H](Cc1ccccc1)C(=O)Nc1ccc(Cl)c(Cl)c1)c1cc(Cl)ccc1OCc1ccccc1`, the GI50 in the experiment with K562 is 9.9 µM; in the experiment with CCRF-CEM, 32.8 µM.

In the case of `CC(C)C[C@H](NC(=O)c1cc(Cl)ccc1OCc1ccccc1)C(=O)N[C@@H](CC(C)C)C(=O)Nc1ccc(Cl)c(Cl)c1`, the values for the 50% growth inhibitory concentration (GI50) in the experiment with K562 and in the experiment on CCRF-CEM were greater than 100 µM and 56.4 µM, respectively.

In the case of `CC(C)C[C@H](NC(=O)c1cc(Cl)ccc1O)C(=O)N[C@@H](CC(C)C)C(=O)NC1CCCCC1`, the GI50 was 55.7 µM in the experiment with K562 and 38.2 µM in the experiment on CCRF-CEM.

As to `O=C(N[C@@H](Cc1ccccc1)C(=O)Nc1ccc(C(F)(F)F)cc1)c1cc(Cl)ccc1OCc1ccccc1`, the 50% growth inhibitory concentration (GI50) in the experiment on K562 was greater than 50 µM; in the experiment with CCRF-CEM, 31.5 µM.

As for `O=C(N[C@@H](Cc1ccccc1)C(=O)Nc1ccc(C(F)(F)F)cc1)c1cc(Cl)ccc1O`, the GI50 in the experiment on K562 is 5.2 µM; with CCRF-CEM, 4.5 µM.

In the case of `CC(C)C[C@H](NC(=O)c1cc(Cl)ccc1O)C(=O)N[C@@H](CC(C)C)C(=O)N1CCOCC1`, the GI50 is greater than 50 µM with K562 and 54.9 µM in the experiment with CCRF-CEM.

Consider `CC(C)C[C@H](NC(=O)c1cc(Cl)ccc1OCc1ccccc1)C(=O)N[C@@H](CC(C)C)C(=O)Nc1ccc(C(F)(F)F)cc1`, for which the concentration for 50% growth inhibition (GI50) was 74.6 µM in the experiment on K562 and 59.9 µM in the experiment on CCRF-CEM.

As to `CC(C)C[C@H](NC(=O)c1cc(Cl)ccc1O)C(=O)N[C@@H](CC(C)C)C(=O)Nc1ccc(Cl)c(Cl)c1`, in the experiment on HCT-116 [1], the outcome was inactive. Further, the GI50 with HCT-116 [2] was 4 µM; in the experiment with G-361 it was 5.2 µM; in the experiment with K562, 3.2 µM; in the experiment with CCRF-CEM it was 2.6 µM; with MCF7, 4.1 µM.

Regarding `CC(C)C[C@H](NC(=O)c1cc(Cl)ccc1O)C(=O)N[C@@H](CC(C)C)C(=O)Nc1ccc(C(F)(F)F)cc1`, the concentration for 50% growth inhibition (GI50) in the experiment on HCT-116 [2] was 5.8 µM; in the experiment with G-361, 11.5 µM; in the experiment on K562, 7.5 µM; in the experiment on CCRF-CEM it was 6.2 µM; with MCF7, 5.3 µM.

For the molecule `CC(C)C[C@H](NC(=O)c1cc(Cl)ccc1OCc1ccccc1)C(=O)Nc1ccc(C(F)(F)F)cc1`, the 50% growth inhibitory concentration (GI50) is greater than 50 µM in the experiment on K562 and 35.4 µM with CCRF-CEM.

Consider `O=C(N[C@@H](Cc1ccccc1)C(=O)N[C@@H](Cc1ccccc1)C(=O)Nc1ccc(Cl)c(Cl)c1)c1cc(Cl)ccc1O`, for which the GI50 was 3 µM with HCT-116 [2]; 4.5 µM in the experiment on G-361; 5.8 µM with K562; 3.1 µM with CCRF-CEM; 5.2 µM in the experiment with MCF7.

On to `CC(C)C[C@H](NC(=O)c1cc(Cl)ccc1O)C(=O)N[C@@H](CC(C)C)C(=O)Nc1ccccc1`, for which the GI50 is 20.1 µM in the experiment on K562 and 10.2 µM in the experiment on CCRF-CEM.

Regarding `COc1ccc(NC(=O)[C@H](CC(C)C)NC(=O)[C@H](CC(C)C)NC(=O)c2cc(Cl)ccc2O)cc1`, the 50% growth inhibitory concentration (GI50) with K562 is 51 µM; in the experiment with CCRF-CEM it was 23.3 µM.

Regarding `CC(C)C[C@H](NC(=O)c1cc(Cl)ccc1O)C(=O)Nc1ccc(C(F)(F)F)cc1`, the GI50 in the experiment with K562 and in the experiment with CCRF-CEM was 5 µM each time.

For `CC(C)C[C@H](NC(=O)c1cc(Cl)ccc1OCc1ccccc1)C(=O)N[C@@H](CC(C)C)C(=O)NC1CCCCC1`, the GI50 is 19.8 µM in the experiment with K562 and 9.8 µM in the experiment with CCRF-CEM.

Consider `CC(C)C[C@H](NC(=O)c1cc(Cl)ccc1OCc1ccccc1)C(=O)N[C@@H](CC(C)C)C(=O)N1CCOCC1`, for which the GI50 in the experiment on K562 was 21 µM; with CCRF-CEM it was 20.1 µM.

Turning to `Cc1ccc(NC(=O)[C@H](CC(C)C)NC(=O)[C@H](CC(C)C)NC(=O)c2cc(Cl)ccc2O)cc1`, the GI50 was 30.7 µM with K562 and 13.2 µM in the experiment on CCRF-CEM.

Consider `COc1ccc(NC(=O)[C@H](CC(C)C)NC(=O)[C@H](CC(C)C)NC(=O)c2cc(Cl)ccc2OCc2ccccc2)cc1`, for which the GI50 is 68.3 µM with K562 and 53.2 µM in the experiment on CCRF-CEM.

As to `O=C(N[C@@H](Cc1ccccc1)C(=O)N[C@@H](Cc1ccccc1)C(=O)Nc1ccc(C(F)(F)F)cc1)c1cc(Cl)ccc1O`, the GI50 is 4.5 µM in the experiment with HCT-116 [2]; 5.1 µM with G-361; 5.1 µM in the experiment with K562; 4.7 µM in the experiment with CCRF-CEM; 5.6 µM in the experiment with MCF7.

As a reminder, the GI50 is the concentration giving 50% growth inhibition.
